# Experimental data from ChEMBL document CHEMBL1125248, “Synthesis and anticancer activity of various 3'-deoxy pyrimidine nucleoside analogues and crystal structure of 1-(3-deoxy-beta-D-threo-pentofuranosyl)cytosine” (1991).
# Experiments:
# Type in all cases: functional
# CCRF-CEM = experiment: Inhibit the replication of CCRF-CEM cell line in vitro.; details: Homo sapiens, read-out: ED50 (the source's name)
# Outline: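 Human CCRF-CEM lymphoblastic leukemia cells held in suspension in RPMI medium with 10% horse serum, 37 °C, humidified 5% CO2. Test agent at various concentrations added to exponential-phase cultures (2 × 10⁴ cells/mL). Cell numbers compared with untreated cultures at 24, 48 and 72 h. 50% replication-inhibiting concentration read from dose-response curves, at least two independent experiments.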
# L1210 = experiment: Effective dose to inhibit the replication of L1210 cell line in vitro.; details: Mus musculus, read-out: ED50 (the source's name)
# Outline: (§1)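 Murine L1210, P388 and S-180 cells grown as suspension cultures in Fischer's medium with 10% horse serum at 37 °C under 5% CO2. Various concentrations added to exponentially growing cells at 2 × 10⁴ cells/mL. Cells counted against drug-free controls after 24, 48 and 72 h. ED50 (50% inhibition of replication) estimated from dose-response curves of at least two independent experiments.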
# P388 = experiment: Effective dose to inhibit the replication of P388 cell line in vitro.; details: Mus musculus, read-out: ED50 (the source's name); outline: as §1
# CCRF S-180 = experiment: Effective dose to inhibit the replication of S180 cell line in vitro.; details: Mus musculus, read-out: ED50 (the source's name); outline: as §1
EC50 (CCRF-CEM) [µM],EC50 (L1210) [µM],EC50 (P388) [µM],EC50 (CCRF S-180) [µM],Structure (SMILES)
> 100,50,25,> 100,O=c1ccn([C@@H]2O[C@H](CO)C[C@H]2O)c(=O)[nH]1
2,10,5,34,Nc1ccn([C@@H]2O[C@H](CO)C[C@@H]2O)c(=O)n1
> 100,> 100,> 100,> 100,O=c1ccn([C@@H]2O[C@H](CO)C[C@@H]2O)c(=O)[nH]1
> 100,> 100,> 100,> 100,O=c1[nH]c(=O)n([C@@H]2O[C@H](CO)C[C@@H]2O)cc1Br
> 100,> 100,> 100,> 100,Nc1nc(=O)n([C@@H]2O[C@H](CO)C[C@H]2O)cc1Br
23,> 100,> 100,> 100,CC(=O)Nc1ccn([C@@H]2O[C@H](COC(C)=O)C[C@@H]2OC(C)=O)c(=O)n1
1,20,10,30,CC(=O)OC[C@@H]1C[C@H](OC(C)=O)[C@H](n2ccc(N)nc2=O)O1
> 100,> 100,> 100,> 100,O=c1[nH]c(=O)n([C@@H]2O[C@H](CO)C[C@@H]2O)cc1Cl
0.4,3,3,13,CC(=O)OC[C@@H]1C[C@H](O)[C@H](n2ccc(N)nc2=O)O1
> 100,> 100,> 100,> 100,Nc1nc(=O)n([C@@H]2O[C@H](CO)C[C@H]2O)cc1I
> 100,> 100,> 100,> 100,O=c1[nH]c(=O)n([C@@H]2O[C@H](CO)C[C@@H]2O)cc1I
> 100,> 100,> 100,> 100,CC(=O)Nc1ccn([C@@H]2O[C@H](CO)C[C@@H]2OC(C)=O)c(=O)n1
3,5,2,20,CC(=O)O[C@H]1C[C@@H](CO)O[C@H]1n1ccc(N)nc1=O
> 100,> 100,> 100,> 100,O=c1[nH]c(=O)n([C@@H]2O[C@H](CO)C[C@H]2O)cc1Br
25,5,2.5,15,Nc1ccn([C@@H]2O[C@H](CO)C[C@H]2O)c(=O)n1

Structure (SMILES),EC50 (CCRF-CEM) [µM],EC50 (L1210) [µM],EC50 (P388) [µM],EC50 (CCRF S-180) [µM]
Nc1ccn([C@@H]2O[C@H](CO)[C@@H](O)[C@@H]2O)c(=O)n1 [CYTARABINE],0.005,0.05,0.02,0.2
